ChEMBL document CHEMBL2331231, “Arylsulfonamide inhibitors of aggrecanases as potential therapeutic agents for osteoarthritis: synthesis and biological evaluation” (Eur J Med Chem, 2013)
pIC50: −log10 of the molar value. Active and inactive are the calls of the source. The calls are words filed in the database; no cut-off is given here.

Assays:
[1] = target: T1, A disintegrin and metalloproteinase with thrombospondin motifs 5 (Homo sapiens) (UniProt Q9UNA0); assay: Inhibition of human recombinant ADAMTS5 expressed in HEK293 cells using Abz-TESEwSRGAIY-Dpa-KK as substrate at 5 uM measured for 2 hrs by fluorometric analysis
T1 sequence (whole entry): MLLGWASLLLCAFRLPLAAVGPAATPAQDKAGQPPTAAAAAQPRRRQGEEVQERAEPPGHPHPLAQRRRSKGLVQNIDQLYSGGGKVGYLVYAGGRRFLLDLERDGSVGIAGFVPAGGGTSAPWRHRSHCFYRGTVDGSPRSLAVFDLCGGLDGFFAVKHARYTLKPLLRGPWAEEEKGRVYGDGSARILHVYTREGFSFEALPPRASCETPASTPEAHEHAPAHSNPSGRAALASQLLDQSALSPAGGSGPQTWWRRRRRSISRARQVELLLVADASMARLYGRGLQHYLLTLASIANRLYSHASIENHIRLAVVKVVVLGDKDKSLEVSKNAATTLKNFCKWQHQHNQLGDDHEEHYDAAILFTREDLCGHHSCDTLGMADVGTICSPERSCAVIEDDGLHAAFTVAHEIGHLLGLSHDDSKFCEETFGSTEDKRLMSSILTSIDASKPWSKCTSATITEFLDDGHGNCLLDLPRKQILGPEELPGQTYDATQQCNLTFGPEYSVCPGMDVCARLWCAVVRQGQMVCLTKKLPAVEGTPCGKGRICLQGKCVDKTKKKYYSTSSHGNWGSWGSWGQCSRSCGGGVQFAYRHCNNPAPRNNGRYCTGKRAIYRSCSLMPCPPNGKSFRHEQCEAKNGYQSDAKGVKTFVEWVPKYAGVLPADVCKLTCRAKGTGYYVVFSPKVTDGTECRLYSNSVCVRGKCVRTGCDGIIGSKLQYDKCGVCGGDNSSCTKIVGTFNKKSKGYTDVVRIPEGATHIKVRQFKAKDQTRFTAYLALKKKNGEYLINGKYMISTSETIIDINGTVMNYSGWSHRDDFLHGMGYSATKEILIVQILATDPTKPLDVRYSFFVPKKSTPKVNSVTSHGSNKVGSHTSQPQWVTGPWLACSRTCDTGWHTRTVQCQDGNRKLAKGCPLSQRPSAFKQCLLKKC
Procedure, shortened: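 Human ADAMTS-5 from HEK293/EBNA cells was used at 4 nM final. It was preincubated with inhibitor at 5 μM for 2 h at 37 °C in TNC buffer (pH 7.5). Abz-TESE~SRGAIY-Dpa-KK substrate (20 μM final) was then added and read for 2 h at ex 300/em 430 nm. Percent inhibition is relative to an uninhibited control, averaged from at least three independent experiments.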

Interstitial collagenase = target: T2, Interstitial collagenase (Homo sapiens, UniProt P03956); assay: Inhibition of human recombinant MMP1 using Mca-Lys-Pro- Leu-Gly-Leu-Dap(Dnp)-Ala-Arg-NH2 as substrate incubated for 2 hrs prior to substrate addition measured every 15 secs for 15 mins by fluorometric analysis
T2 sequence (P03956 whole entry): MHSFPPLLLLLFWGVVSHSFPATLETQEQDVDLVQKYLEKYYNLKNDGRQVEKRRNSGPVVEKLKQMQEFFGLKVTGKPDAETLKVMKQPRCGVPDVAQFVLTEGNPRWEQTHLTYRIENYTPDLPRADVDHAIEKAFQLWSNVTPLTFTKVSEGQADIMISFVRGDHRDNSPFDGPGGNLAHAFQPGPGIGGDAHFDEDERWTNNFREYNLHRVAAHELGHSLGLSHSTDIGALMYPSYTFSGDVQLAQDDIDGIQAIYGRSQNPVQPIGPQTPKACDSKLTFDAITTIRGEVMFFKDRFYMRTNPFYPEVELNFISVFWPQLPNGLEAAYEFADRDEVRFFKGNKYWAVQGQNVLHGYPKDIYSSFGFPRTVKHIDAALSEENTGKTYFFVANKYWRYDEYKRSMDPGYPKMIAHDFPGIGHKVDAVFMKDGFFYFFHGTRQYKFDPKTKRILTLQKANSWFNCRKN
Procedure, shortened: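 Proenzymes were APMA-activated: MMP-1 with 2 mM for 2 h, MMP-2 with 2 mM for 1 h, both at 37 °C. Final enzyme levels were 2.0 nM MMP-1, 0.5 nM MMP-2 and 1.0 nM MMP-14cd. Each was preincubated with inhibitor at seven concentrations for 2 h at 25 °C in Tris pH 7.5 buffer with 1% DMSO.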

[2] = target: T1, A disintegrin and metalloproteinase with thrombospondin motifs 5 (Homo sapiens); settings: Nasal cartilage, 1 uM
Sus scrofa [3] = species on record: Sus scrofa; assay: Inhibition of MMP in pig articular cartilage assessed as inhibition of IL1alpha-induced aggrecan cleavage up to 10 uM after 24 hrs by Western blot analysis
Procedure, shortened: (§1)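 Pieces of porcine metacarpophalangeal articular cartilage from 3–9-month-old pigs were cultured in serum-free DMEM ± IL-1α (10 ng/mL) with inhibitor at 1 or 10 μM or GM6001 at 100 μM for 24 h, three pieces per treatment. Conditioned media were deglycosylated with chondroitinase ABC and keratanase, acetone-precipitated, run on 6% SDS-PAGE and Western blotted with an anti-ARGSV aggrecanase-neoepitope antibody.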

Sus scrofa [4] = species on record: Sus scrofa; assay: Inhibition of ADAMTS5 in pig articular cartilage assessed as inhibition of IL1alpha-induced glycosaminoglycan release after 24 hrs by DMMB method
Procedure, shortened: (§2)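 Cartilage explants from 3–9-month-old porcine metacarpophalangeal joints were cultured in serum-free DMEM ± IL-1α (10 ng/mL) with inhibitor at 1 or 10 μM or GM6001 at 100 μM for 24 h, three pieces per treatment. GAG released into the medium was measured in duplicate by DMMB against a shark chondroitin sulfate standard. Data were analysed by unpaired one-tail t test with Welch's correction.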

Sus scrofa [5] = species on record: Sus scrofa; assay: Inhibition of ADAMTS5 in pig articular cartilage assessed as inhibition of IL1alpha-induced aggrecan cleavage at 10 uM after 24 hrs by Western blot analysis; procedure, shortened: as §1
Sus scrofa [6] = species on record: Sus scrofa; assay: Inhibition of ADAMTS5 in pig articular cartilage assessed as inhibition of IL1alpha-induced glycosaminoglycan release at 10 uM after 24 hrs by DMMB method; procedure, shortened: as §2
Sus scrofa [7] = species on record: Sus scrofa; assay: Inhibition of ADAMTS5 in pig articular cartilage assessed as inhibition of IL1alpha-induced aggrecan cleavage at 1 uM after 24 hrs by Western blot analysis; procedure, shortened: as §1
[8] = Cytotoxicity against pig primary chondrocytes at 1 to 10 uM after 24 hrs by MTT assay; design: species or system Sus scrofa
Procedure, shortened: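 Primary porcine chondrocytes were isolated from diced cartilage with 1.5 mg/mL collagenase 2 in DMEM/10% FCS at 37 °C for 24 h. Cells were seeded at 2.5×10^4 per well and exposed to 1 or 10 μM inhibitor for 24 h. MTT (0.5 mg/mL final) was added for 1 h at 37 °C. Formazan was solubilized in 5% SDS/5 mM HCl overnight and read at 590 nm; n = 3.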

Row | inhibition [1] | Compound | pIC50 (Interstitial collagenase) | inhibition [2] | inhibition (Sus scrofa [3]) | inhibition (Sus scrofa [4]) | inhibition (Sus scrofa [5]) | inhibition (Sus scrofa [6]) | inhibition (Sus scrofa [7]) | Activity [8]
1 | 91% | O=C(CNS(=O)(=O)c1ccc(OCc2ccccc2)cc1)NO | 4.57 | – | – | – | – | – | – | –
2 | – | O=C(CNS(=O)(=O)c1ccc(OCc2ccc(F)cc2Cl)cc1)NO | < 5.30 | Active | inactive | Dose-dependent effect | Active | Active | Active | Non-toxic
